Source: ChEMBL document CHEMBL1152768, “4-Benzyloxy-gamma-sultone derivatives: discovery of a novel family of non-nucleoside inhibitors of human cytomegalovirus and varicella zoster virus” (J Med Chem, 2009)

How the values were obtained:
[1] = tested on: Human betaherpesvirus 5; assay: Antiviral activity against HCMV Davis infected in human HEL cells assessed inhibition of virus-induced cytopathicity after 7 days postinfection; format: functional, organism-based; settings: Human betaherpesvirus 5, Davis, 168 h
Outline: (§1)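 HEL fibroblasts were infected at 100 PFU. After 2 h, residual virus was removed and medium with test compound was added at several concentrations, in duplicate. Cells were incubated 7 days at 37 °C, fixed with ethanol and stained with Giemsa.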

[2] = tested on: Human betaherpesvirus 5; assay: Antiviral activity against HCMV AD169 infected in human HEL cells assessed inhibition of virus-induced cytopathicity after 7 days postinfection; format: functional, organism-based; settings: Human betaherpesvirus 5, AD169, HEL, 168 h; outline: as §1
[3] = tested on: Human alphaherpesvirus 3; assay: Antiviral activity against thymidine kinase expressing Varicella zoster virus Oka infected in human HEL cells assessed reduction in viral plaque formation; format: functional, organism-based; settings: Human alphaherpesvirus 3, Oka
Outline: (§2)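 Confluent HEL cell monolayers were inoculated with VZV at 20 PFU per well. Residual virus was removed after 2 h, and compound was added at varying concentrations, in duplicate.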

[4] = tested on: Human alphaherpesvirus 3; assay: Antiviral activity against thymidine kinase deficient Varicella zoster virus 07/1 infected in human HEL cells assessed reduction in viral plaque formation; format: functional, organism-based; settings: Human alphaherpesvirus 3, HEL; outline: as §2
[5] = Cytotoxicity against human HEL cells assessed as morphological alteration after 3 days; format: cell-based
Outline: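 HEL cultures were examined under the microscope. MCC was recorded as the compound concentration causing a microscopically detectable alteration of normal cell morphology.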

[6] = Cytotoxicity against human HEL cells assessed as reduction of growth after 3 days; format: cell-based
Outline: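 HEL cells were seeded at 5 × 10³ cells/well and grown 24 h before compound was added at different concentrations. After 3 days at 37 °C, cells were counted with a Coulter counter. CC50, the concentration halving growth relative to untreated controls, was read from plots of cell number (% of control) against concentration.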

[7] = tested on: Human betaherpesvirus 5; assay: Antiviral activity against ganciclovir-resistant HCMV AD169 clone 4 infected in HEL cells assessed as inhibition of virus-induced cytopathicity; format: functional, organism-based; settings: Human betaherpesvirus 5, AD169, HEL
[8] = tested on: Human betaherpesvirus 5; assay: Antiviral activity against foscarnet-resistant HCMV AD169 clone C infected in HEL cells assessed as inhibition of virus-induced cytopathicity; format: functional, organism-based; settings: Human betaherpesvirus 5, AD169, HEL
[9] = tested on: Human betaherpesvirus 5; assay: Antiviral activity against cidofovir HCMV AD169 clone 5 infected in human HEL cells assessed as inhibition of virus-induced cytopathicity; format: functional, organism-based; settings: Human betaherpesvirus 5, AD169, HEL
[10] = tested on: Human betaherpesvirus 5; assay: Antiviral activity against PMEDAP-resistant HCMV AD169 clone 4 infected in HEL cells assessed as inhibition of virus-induced cytopathicity; format: functional, organism-based; settings: Human betaherpesvirus 5, AD169, HEL
[11] = tested on: Human betaherpesvirus 5; assay: Antiviral activity against HPMPA-resistant HCMV AD169 clone 2 mutant infected in HEL cells assessed as inhibition of virus-induced cytopathicity; format: functional, organism-based; settings: Human betaherpesvirus 5, AD169, HEL
[12] = tested on: Human betaherpesvirus 5; assay: Antiviral activity against acyclovir-resistant HCMV AD169 clone 1 infected in HEL cells assessed as inhibition of virus-induced cytopathicity; format: functional, organism-based; settings: Human betaherpesvirus 5, AD169, HEL
[13] = tested on: Human betaherpesvirus 5; assay: Antiviral activity against wild type HCMV AD169 infected in HEL cells assessed as inhibition of virus-induced cytopathicity; format: functional, organism-based; settings: Human betaherpesvirus 5, AD169, HEL
Outline: (§3)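 HEL fibroblast cultures infected at 100 PFU input. After 2 h, residual virus was removed and compound-containing medium was added at varying concentrations, in duplicate. Cells were incubated 7 days at 37 °C, ethanol-fixed and Giemsa-stained, and cytopathicity was scored microscopically.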

[14] = tested on: Human betaherpesvirus 5; assay: Antiviral activity against wild type HCMV Davis infected in HEL cells assessed as inhibition of virus-induced cytopathicity; format: functional, organism-based; settings: Human betaherpesvirus 5, Davis; outline: as §3

Row | SMILES | EC50 [1] | EC50 [2] | EC50 [3] | EC50 [4] | MCC at 72 h [5] | CC50 at 72 h [6] | EC50 [7] | EC50 [8] | EC50 [9] | EC50 [10] | EC50 [11] | EC50 [12] | EC50 [13] | EC50 [14]
1 | CCC1(Cc2ccccc2)OS(=O)(=O)C=C1OC(=O)c1ccccc1 (racemic) | 179 µM | > 400 µM | > 400 µM | > 400 µM | > 400 µM | > 200 µM |  |  |  |  |  |  |  | 
2 | Nc1ncnc2c1ncn2C[C@@H](CO)OCP(=O)(O)O |  |  |  |  |  |  | 2.1 µM | 0.036 µM | 2.1 µM | 0.12 µM | 1.9 µM | 0.08 µM | 0.17 µM | 0.2 µM
3 | CC1(Cc2ccccc2)OS(=O)(=O)C=C1OCc1ccccc1 (racemic) | > 200 µM | > 200 µM | 306 µM | > 400 µM | > 400 µM | 68 µM |  |  |  |  |  |  |  | 
4 | CCCC1(Cc2ccccc2)OS(=O)(=O)C=C1OCc1ccccc1 (racemic) | > 400 µM | > 400 µM | > 80 µM | > 400 µM | ≥ 400 µM | 200 µM |  |  |  |  |  |  |  | 
5 | Nc1nc2c(ncn2COC(CO)CO)c(=O)[nH]1 [GANCICLOVIR] | 3.6 µM |  |  |  | > 400 µM | 134 µM | 4.3 µM |  | 4 µM | 3.5 µM | 1.2 µM | 0.69 µM | 0.7 µM | 0.66 µM
6 | CCC1(Cc2ccccc2)OS(=O)(=O)CC1=O (stereo unspecified) | 400 µM | > 400 µM | 10 µM | 10.5 µM | > 100 µM | 200 µM |  |  |  |  |  |  |  | 
7 | CCC1(Cc2ccccc2)OS(=O)(=O)C=C1OCc1ccc(C)cc1 (racemic) | 5.9 µM | 7.2 µM | 6.4 µM | 5.9 µM | ≥ 16 µM | 41.5 µM |  |  |  |  |  |  |  | 
8 | C=CCOC1=CS(=O)(=O)OC1(CC)Cc1ccccc1 (racemic) | > 400 µM | > 400 µM | > 16 µM | > 16 µM | 80 µM | > 200 µM |  |  |  |  |  |  |  | 
9 | CCC1(Cc2ccccc2)OS(=O)(=O)C=C1OCC(=O)OC (racemic) | > 400 µM | > 400 µM | > 400 µM | > 400 µM | > 400 µM | > 200 µM |  |  |  |  |  |  |  | 
10 | CCC1(Cc2ccccc2)OS(=O)(=O)C=C1OCCCCc1ccccc1 (racemic) | 7.8 µM | > 3.2 µM | 6.2 µM | > 20 µM | ≥ 20 µM | 99 µM |  |  |  |  |  |  |  | 
11 | CC(C)CC1(Cc2ccccc2)OS(=O)(=O)C=C1OCc1ccccc1 (racemic) | > 400 µM | > 400 µM | > 80 µM | > 80 µM | ≥ 80 µM | 102 µM |  |  |  |  |  |  |  | 
12 | CCC1(Cc2ccccc2)OS(=O)(=O)C=C1OCC=C(C)C (racemic) | > 80 µM | > 80 µM | 59 µM | 52 µM | 400 µM | 112 µM |  |  |  |  |  |  |  | 
13 | CCC1(Cc2ccccc2)OS(=O)(=O)C=C1OCCCc1ccccc1 (racemic) | 8.7 µM | 9 µM | > 3.2 µM | 6.5 µM | ≥ 20 µM | 133 µM |  |  |  |  |  |  |  | 
14 | CCC1(Cc2ccccc2)OS(=O)(=O)C=C1OCC#N (racemic) | 235 µM | > 80 µM | 199 µM | 199 µM | > 400 µM | > 200 µM |  |  |  |  |  |  |  | 
15 | CCC1(Cc2ccccc2)OS(=O)(=O)C=C1OCc1ccc(Cl)c(Cl)c1 (racemic) | 7.2 µM | 6.5 µM | > 3.2 µM | > 3.2 µM | ≥ 20 µM | 36.7 µM |  |  |  |  |  |  |  | 
16 | CCC1(Cc2ccccc2)OS(=O)(=O)C=C1OCCCCCCc1ccccc1 (racemic) | 6.4 µM | < 3.2 µM | 8.7 µM | 8.4 µM | ≥ 20 µM | < 200 µM |  |  |  |  |  |  |  | 
17 | Nc1nc(N)c2ncn(CCOCP(=O)(O)O)c2n1 [PMEDAP] |  |  |  |  |  |  | 1.9 µM | 25 µM | 3.5 µM | 37 µM | 0.82 µM | > 50 µM | 8.4 µM | 7.7 µM
18 | O=S1(=O)C=C(OCc2ccccc2)C2(CCc3ccccc3C2)O1 (racemic) | > 80 µM | > 400 µM | 80 µM | > 16 µM | ≥ 80 µM | 131 µM |  |  |  |  |  |  |  | 
